Assay results as given in publication PMC3338355 (Biochemistry, 2011).
Non-standard residues stand in square brackets, D forms with d. No end group written: not given here. pS = N[C@@H](COP(=O)(O)O)C(=O)O

Legend:
dullard = details: dullard-catalyzed hydrolysis of generic substrate; cited from earlier work
Dullard 46–244 [1] = target: T1, Dullard 46–244 (Homo sapiens, UniProt O95476); test: Biomol Green phosphate reagent; format: biochemical; details: values in parentheses, 25 °C
T1 sequence (O95476 46-244): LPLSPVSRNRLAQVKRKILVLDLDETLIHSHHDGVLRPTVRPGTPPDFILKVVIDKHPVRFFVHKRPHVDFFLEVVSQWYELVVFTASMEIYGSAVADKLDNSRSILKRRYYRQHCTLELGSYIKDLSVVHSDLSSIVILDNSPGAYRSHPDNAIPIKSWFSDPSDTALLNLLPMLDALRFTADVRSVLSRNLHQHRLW
In short: (§1)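 Dullard residues 46–244 expressed in E. coli and purified to >95% by SDS/PAGE. Substrates were Pro/Thr/Ser-containing phosphoserine nonapeptides representing lipin1 phosphorylation sites. Dephosphorylation was followed as phosphate release under steady-state conditions to derive kcat/Km. The MESG-coupled assay and the molybdate green assay were used as independent read-outs.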

Dullard 46–244 [2] = target: T1, Dullard 46–244; test: MESG-coupled phosphatase assay; format: biochemical; details: MESG-coupled phosphatase assay (EnzChek E-6646), 25°C
In short: as §1

Molecule: O=[N+]([O-])c1ccc(OP(=O)(O)O)cc1 [pNPP, p-nitrophenyl phosphate]
- Km (dullard): 18000 µM
- kcat (dullard): 1 s⁻¹
- kcat/Km (dullard): 56 M⁻¹ s⁻¹

Molecule: DNMNT[pS]EDE [S176]
- kcat (Dullard 46–244 [1]): > 0.5 s⁻¹

Molecule: PIL[pS]EGASR [S110]
- kcat/Km (Dullard 46–244 [2]): 650 M⁻¹ s⁻¹
- Km (Dullard 46–244 [1]): 700 µM
- kcat (Dullard 46–244 [1]): 0.28 ± 0.02 s⁻¹
- kcat/Km (Dullard 46–244 [1]): 400 M⁻¹ s⁻¹

Molecule: SGSRP[pS]TP [S248]
- kcat/Km (Dullard 46–244 [2]): 750 M⁻¹ s⁻¹
- Km (Dullard 46–244 [1]): 700 µM
- kcat (Dullard 46–244 [1]): 0.01 ± 0.002 s⁻¹
- kcat/Km (Dullard 46–244 [1]): 14 M⁻¹ s⁻¹
